{"source": "ChEMBL document CHEMBL1157731", "about": "“Novel KCNQ2/Q3 agonists as potential therapeutics for epilepsy and neuropathic pain” (J Med Chem, 2010)", "key": {"[1]": {"biological_target": "Adrenergic receptor alpha-1 (Rattus norvegicus) (UniProt P15823+P23944+P43140)", "experiment": "Displacement of [3H]prazosin from adrenergic receptor 1 alpha in rat cerebral cortex at 10 uM", "format": "tissue-based"}, "[2]": {"biological_target": "T1, Adenosine receptor A1 (Homo sapiens) (UniProt P30542)", "T1 sequence (whole entry)": "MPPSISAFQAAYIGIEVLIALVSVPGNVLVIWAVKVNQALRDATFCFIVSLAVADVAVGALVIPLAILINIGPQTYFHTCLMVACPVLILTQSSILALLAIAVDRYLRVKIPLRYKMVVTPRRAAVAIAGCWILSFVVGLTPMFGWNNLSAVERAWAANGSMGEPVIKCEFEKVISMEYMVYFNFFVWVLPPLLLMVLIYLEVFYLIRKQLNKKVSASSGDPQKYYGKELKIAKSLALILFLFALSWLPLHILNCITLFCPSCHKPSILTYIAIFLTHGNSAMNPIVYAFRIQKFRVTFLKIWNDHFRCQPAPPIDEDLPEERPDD", "experiment": "Displacement of [3H]CCPA from human recombinant adenosine A1 receptor expressed in CHO cells at 10 uM", "format": "cell-based"}, "[3]": {"biological_target": "5-hydroxytryptamine receptor 1B (Homo sapiens) (UniProt P28222)", "sequence (P28222 whole entry)": "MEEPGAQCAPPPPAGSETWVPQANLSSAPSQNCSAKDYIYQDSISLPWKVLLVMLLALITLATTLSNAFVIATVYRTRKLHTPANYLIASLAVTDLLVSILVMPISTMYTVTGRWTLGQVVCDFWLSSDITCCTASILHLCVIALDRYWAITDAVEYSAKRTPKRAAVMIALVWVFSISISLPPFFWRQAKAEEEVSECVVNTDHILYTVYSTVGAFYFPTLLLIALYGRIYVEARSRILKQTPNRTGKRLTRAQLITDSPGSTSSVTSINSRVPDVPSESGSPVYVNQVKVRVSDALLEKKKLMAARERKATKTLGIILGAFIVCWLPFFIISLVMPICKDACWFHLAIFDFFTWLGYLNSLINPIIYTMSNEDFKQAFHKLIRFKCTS", "experiment": "Displacement of radioligand from 5HT1B receptor at 10 uM by displacement assay"}, "[4]": {"biological_target": "Sodium-dependent noradrenaline transporter (Homo sapiens) (UniProt P23975)", "sequence (P23975 whole entry)": "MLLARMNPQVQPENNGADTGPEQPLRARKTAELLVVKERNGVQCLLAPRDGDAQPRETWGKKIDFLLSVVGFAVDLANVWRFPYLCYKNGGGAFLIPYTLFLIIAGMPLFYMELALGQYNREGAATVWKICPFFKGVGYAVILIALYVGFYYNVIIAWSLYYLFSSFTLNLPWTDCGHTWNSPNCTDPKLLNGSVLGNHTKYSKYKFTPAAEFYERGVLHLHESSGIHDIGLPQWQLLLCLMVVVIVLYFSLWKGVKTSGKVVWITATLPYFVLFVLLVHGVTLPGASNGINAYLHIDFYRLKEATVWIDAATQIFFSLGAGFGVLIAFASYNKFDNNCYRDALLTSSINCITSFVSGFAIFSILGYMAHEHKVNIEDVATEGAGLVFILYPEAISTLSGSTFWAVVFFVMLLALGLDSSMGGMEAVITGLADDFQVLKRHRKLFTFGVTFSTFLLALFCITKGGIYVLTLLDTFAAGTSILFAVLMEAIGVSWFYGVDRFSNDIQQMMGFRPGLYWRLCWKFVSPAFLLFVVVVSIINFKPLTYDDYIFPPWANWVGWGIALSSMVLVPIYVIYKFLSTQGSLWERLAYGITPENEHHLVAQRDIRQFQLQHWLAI", "experiment": "Binding affinity to NET at 10 uM by displacement assay"}, "Rattus norvegicus": {"test_system": "Rattus norvegicus", "experiment": "Anticonvulsant activity in po dosed Sprague-Dawley rat assessed as inhibition of pentylenetetrazole-induced seizure treated 30 mins before PTZ challenge", "format": "functional, organism-based", "method_in_brief": "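Male Sprague-Dawley rats received compound po in 0.5% methylcellulose (1 mL/kg) 30 min before PTZ 85 mg/kg sc. Latency to tonic-clonic seizure timed from PTZ injection. No seizure within 15 min scored as protected (latency 15 min). EC50 derived from latency scores.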"}, "[5]": {"biological_target": "D(2) dopamine receptor (Homo sapiens) (UniProt P14416)", "sequence (P14416 whole entry)": "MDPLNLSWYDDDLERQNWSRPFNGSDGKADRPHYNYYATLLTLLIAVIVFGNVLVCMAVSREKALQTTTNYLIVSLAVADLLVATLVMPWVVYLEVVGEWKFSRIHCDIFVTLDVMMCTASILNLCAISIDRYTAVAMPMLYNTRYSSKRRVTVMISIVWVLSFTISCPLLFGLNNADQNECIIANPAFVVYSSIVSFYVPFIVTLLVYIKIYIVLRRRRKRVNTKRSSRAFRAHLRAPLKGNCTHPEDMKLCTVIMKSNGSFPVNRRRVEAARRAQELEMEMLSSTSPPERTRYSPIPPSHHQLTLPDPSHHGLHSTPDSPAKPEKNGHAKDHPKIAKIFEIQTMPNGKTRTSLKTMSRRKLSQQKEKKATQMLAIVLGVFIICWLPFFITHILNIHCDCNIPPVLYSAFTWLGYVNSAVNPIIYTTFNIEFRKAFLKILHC", "experiment": "Displacement of radioligand from dopamine D2 receptor at 10 uM"}, "[6]": {"biological_target": "Sodium-dependent dopamine transporter (Homo sapiens) (UniProt Q01959)", "sequence (Q01959 whole entry)": "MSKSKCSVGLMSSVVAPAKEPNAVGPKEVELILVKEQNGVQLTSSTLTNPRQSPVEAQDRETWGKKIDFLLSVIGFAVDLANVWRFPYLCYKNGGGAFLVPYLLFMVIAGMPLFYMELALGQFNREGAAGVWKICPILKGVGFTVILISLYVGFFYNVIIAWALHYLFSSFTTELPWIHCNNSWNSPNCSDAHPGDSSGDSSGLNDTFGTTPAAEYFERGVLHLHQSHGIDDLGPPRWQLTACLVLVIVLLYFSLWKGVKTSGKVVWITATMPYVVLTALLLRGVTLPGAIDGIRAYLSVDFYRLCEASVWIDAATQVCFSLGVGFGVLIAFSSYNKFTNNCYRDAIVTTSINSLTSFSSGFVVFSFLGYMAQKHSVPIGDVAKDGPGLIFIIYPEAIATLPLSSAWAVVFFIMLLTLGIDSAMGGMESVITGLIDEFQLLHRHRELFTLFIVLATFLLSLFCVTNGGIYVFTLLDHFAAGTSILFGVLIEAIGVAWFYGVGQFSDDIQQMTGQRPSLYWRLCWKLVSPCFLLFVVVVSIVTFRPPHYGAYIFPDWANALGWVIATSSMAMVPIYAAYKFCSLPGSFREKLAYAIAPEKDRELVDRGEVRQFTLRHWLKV", "experiment": "Binding affinity to DAT at 10 uM by displacement assay"}, "[7]": {"biological_target": "Substance-P receptor (Homo sapiens) (UniProt P25103)", "sequence (P25103 whole entry)": "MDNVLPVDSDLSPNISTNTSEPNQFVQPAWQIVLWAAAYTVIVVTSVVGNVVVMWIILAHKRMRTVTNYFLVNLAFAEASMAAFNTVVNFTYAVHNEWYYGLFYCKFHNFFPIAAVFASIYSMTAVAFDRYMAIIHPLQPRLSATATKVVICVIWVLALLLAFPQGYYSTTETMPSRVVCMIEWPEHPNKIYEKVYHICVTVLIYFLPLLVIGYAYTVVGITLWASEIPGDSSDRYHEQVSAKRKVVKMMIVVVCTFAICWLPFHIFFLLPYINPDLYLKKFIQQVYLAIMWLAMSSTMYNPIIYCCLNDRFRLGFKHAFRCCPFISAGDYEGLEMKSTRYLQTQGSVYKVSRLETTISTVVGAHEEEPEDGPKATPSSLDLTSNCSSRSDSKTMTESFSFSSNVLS", "experiment": "Displacement of [125I]BH-SP from NK1 receptor in human U373MG cells at 10 uM", "format": "cell-based", "settings": "U-373MG ATCC"}, "[8]": {"biological_target": "T2, 5-hydroxytryptamine receptor 1A (Homo sapiens) (UniProt P08908)", "T2 sequence (whole entry)": "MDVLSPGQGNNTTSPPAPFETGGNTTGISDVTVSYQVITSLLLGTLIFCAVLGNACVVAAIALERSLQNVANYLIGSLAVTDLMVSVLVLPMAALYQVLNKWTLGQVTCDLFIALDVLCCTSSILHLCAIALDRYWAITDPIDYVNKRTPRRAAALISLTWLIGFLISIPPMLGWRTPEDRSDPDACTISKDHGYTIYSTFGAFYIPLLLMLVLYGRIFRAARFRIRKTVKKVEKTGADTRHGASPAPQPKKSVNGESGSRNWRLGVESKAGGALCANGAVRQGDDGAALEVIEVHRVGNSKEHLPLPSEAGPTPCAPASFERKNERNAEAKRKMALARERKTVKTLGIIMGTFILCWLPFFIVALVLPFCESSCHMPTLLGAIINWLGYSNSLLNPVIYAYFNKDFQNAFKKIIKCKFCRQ", "experiment": "Displacement of radioligand from 5HT1A receptor at 10 uM by displacement assay"}, "[9]": {"biological_target": "T3, Alpha-2A adrenergic receptor (Homo sapiens) (UniProt P08913)", "T3 sequence (whole entry)": "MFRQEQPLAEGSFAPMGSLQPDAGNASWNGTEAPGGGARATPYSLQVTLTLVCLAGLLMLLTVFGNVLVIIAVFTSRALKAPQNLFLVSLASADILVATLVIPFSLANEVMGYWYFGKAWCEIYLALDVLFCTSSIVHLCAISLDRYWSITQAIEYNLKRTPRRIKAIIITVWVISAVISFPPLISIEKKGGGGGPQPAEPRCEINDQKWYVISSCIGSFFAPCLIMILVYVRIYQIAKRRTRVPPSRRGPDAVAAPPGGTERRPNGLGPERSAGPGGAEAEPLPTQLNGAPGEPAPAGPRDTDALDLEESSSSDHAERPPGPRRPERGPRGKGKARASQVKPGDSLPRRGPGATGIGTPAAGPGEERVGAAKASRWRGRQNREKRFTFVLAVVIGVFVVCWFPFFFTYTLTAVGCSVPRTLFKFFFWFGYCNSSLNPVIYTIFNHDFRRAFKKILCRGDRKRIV", "experiment": "Displacement of radioligand from alpha 2 adrenergic receptor at 10 uM"}, "[10]": {"biological_target": "T4, Endothelin-1 receptor (Homo sapiens) (UniProt P25101)", "T4 sequence (whole entry)": "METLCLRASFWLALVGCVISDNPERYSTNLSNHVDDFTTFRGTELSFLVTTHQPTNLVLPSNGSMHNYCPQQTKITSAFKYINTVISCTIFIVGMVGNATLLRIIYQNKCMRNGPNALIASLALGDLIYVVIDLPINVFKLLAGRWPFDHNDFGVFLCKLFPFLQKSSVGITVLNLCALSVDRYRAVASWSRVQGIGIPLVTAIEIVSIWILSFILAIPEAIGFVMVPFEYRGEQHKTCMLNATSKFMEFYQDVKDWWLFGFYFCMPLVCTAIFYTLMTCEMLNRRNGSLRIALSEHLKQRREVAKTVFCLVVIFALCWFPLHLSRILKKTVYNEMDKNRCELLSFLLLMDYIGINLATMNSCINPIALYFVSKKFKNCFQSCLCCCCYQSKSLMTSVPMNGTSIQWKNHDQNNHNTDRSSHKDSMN", "experiment": "Displacement of [125I]endothelin-1 from human recombinant endothelin A receptor expressed in CHO cells", "format": "cell-based"}, "[11]": {"biological_target": "Voltage-gated potassium channel, KQT; KCNQ2(Kv7.2)/KCNQ3(Kv7.3) (Homo sapiens, UniProt O43525+O43526)", "sequence (O43526 whole entry)": "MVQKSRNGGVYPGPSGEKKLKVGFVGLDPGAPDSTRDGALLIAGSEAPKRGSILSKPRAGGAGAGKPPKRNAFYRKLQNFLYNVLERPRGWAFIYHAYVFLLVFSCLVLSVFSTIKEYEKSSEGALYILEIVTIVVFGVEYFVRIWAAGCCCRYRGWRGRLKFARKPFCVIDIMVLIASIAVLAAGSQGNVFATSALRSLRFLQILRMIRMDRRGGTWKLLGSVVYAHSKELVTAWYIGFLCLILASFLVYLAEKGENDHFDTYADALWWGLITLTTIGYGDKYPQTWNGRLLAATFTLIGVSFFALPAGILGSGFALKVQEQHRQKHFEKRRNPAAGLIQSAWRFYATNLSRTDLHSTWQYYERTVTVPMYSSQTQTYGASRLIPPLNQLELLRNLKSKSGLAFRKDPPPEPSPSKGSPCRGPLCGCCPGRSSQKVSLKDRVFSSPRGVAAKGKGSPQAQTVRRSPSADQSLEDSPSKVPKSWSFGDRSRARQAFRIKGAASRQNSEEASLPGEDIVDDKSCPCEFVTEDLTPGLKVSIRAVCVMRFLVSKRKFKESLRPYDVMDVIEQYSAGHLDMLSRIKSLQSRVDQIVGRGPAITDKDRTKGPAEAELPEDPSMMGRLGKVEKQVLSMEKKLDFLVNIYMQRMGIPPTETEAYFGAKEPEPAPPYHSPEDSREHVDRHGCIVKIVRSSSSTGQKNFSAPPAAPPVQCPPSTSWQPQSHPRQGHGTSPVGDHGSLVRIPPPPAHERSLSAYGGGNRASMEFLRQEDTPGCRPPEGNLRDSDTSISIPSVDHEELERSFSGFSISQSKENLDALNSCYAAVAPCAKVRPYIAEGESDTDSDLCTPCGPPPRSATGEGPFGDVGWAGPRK", "sequence (O43525 whole entry)": "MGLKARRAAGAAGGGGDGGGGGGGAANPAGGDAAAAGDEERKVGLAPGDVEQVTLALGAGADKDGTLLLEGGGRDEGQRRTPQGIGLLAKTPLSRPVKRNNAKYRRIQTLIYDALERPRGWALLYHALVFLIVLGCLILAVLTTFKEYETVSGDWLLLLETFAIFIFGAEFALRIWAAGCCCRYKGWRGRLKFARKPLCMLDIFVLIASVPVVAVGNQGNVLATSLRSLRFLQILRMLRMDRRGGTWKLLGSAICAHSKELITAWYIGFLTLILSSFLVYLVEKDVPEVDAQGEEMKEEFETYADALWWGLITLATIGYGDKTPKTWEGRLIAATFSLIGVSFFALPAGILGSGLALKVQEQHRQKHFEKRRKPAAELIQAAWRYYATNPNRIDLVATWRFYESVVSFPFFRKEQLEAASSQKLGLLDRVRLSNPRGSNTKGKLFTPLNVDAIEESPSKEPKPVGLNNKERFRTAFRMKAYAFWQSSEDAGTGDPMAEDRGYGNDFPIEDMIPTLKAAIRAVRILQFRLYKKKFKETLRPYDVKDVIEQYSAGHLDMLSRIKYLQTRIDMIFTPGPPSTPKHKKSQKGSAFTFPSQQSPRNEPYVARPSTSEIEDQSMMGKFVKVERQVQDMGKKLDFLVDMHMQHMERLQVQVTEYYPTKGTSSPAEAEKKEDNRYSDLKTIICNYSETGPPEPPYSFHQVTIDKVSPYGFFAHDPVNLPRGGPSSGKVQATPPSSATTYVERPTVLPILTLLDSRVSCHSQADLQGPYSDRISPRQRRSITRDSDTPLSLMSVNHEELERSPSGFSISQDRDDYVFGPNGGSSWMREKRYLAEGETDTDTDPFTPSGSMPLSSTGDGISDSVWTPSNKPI", "experiment": "Activation of KCNQ2/KCNQ3 expressed in CHO cells by isotopic efflux assay", "format": "cell-based", "method_in_brief": "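86Rb+ flux in K+-channel-expressing cells loaded by culture in 86RbCl, then washed in EBSS. Preincubated with drug (0.01-30 μM in EBSS), then efflux stimulated by submaximal KCl (generally 7-20 mM) with drug still present. Supernatant and SDS lysate counted by Cherenkov. Percent efflux normalized to high-KCl (generally 30-135 mM) maximum. EC50 from eight-point half-log curves; mean of 2-4 determinations ± SEM.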"}, "[12]": {"experiment": "Displacement of radioligand from opiate receptor at 10 uM"}}}
{"compound": "CC(C)OC(=O)N/N=c1\\sc2cc(OC(F)(F)F)ccc2n1C", "values": [{"measurement": "Activity", "setting": "[1]", "value": 11, "unit": "%"}, {"measurement": "Activity", "setting": "[2]", "value": 11, "unit": "%"}, {"measurement": "Activity", "setting": "[3]", "value": 0, "unit": "%"}, {"measurement": "Activity", "setting": "[4]", "value": 43, "unit": "%"}, {"measurement": "EC50", "setting": "Rattus norvegicus", "value": 2.6, "unit": "mg/kg"}, {"measurement": "Activity", "setting": "[5]", "value": 0, "unit": "%"}, {"measurement": "Activity", "setting": "[6]", "value": 0, "unit": "%"}, {"measurement": "Activity", "setting": "[7]", "value": 10, "unit": "%"}, {"measurement": "Activity", "setting": "[8]", "value": 18, "unit": "%"}, {"measurement": "Activity", "setting": "[9]", "value": 0, "unit": "%"}, {"measurement": "Activity", "setting": "[10]", "value": 0, "unit": "%"}, {"measurement": "EC50", "setting": "[11]", "value": 0.095, "unit": "µM"}, {"measurement": "Activity", "setting": "[12]", "value": 11, "unit": "%"}]}
{"compound": "Cn1/c(=N/NC(=O)CC(C)(C)C)sc2cc(OC(F)(F)F)ccc21", "values": [{"measurement": "Activity", "setting": "[1]", "value": 0, "unit": "%"}, {"measurement": "Activity", "setting": "[2]", "value": 0, "unit": "%"}, {"measurement": "Activity", "setting": "[3]", "value": 0, "unit": "%"}, {"measurement": "Activity", "setting": "[4]", "value": 14, "unit": "%"}, {"measurement": "EC50", "setting": "Rattus norvegicus", "value": 3.8, "unit": "mg/kg"}, {"measurement": "Activity", "setting": "[5]", "value": 0, "unit": "%"}, {"measurement": "Activity", "setting": "[6]", "value": 0, "unit": "%"}, {"measurement": "Activity", "setting": "[7]", "value": 0, "unit": "%"}, {"measurement": "Activity", "setting": "[8]", "value": 0, "unit": "%"}, {"measurement": "Activity", "setting": "[9]", "value": 0, "unit": "%"}, {"measurement": "Activity", "setting": "[10]", "value": 0, "unit": "%"}, {"measurement": "EC50", "setting": "[11]", "value": 0.049, "unit": "µM"}, {"measurement": "Activity", "setting": "[12]", "value": 0, "unit": "%"}]}
{"compound": "Cn1/c(=N/NC(=O)CC2CCCC2)sc2cc(OC(F)(F)F)ccc21", "values": [{"measurement": "Activity", "setting": "[1]", "value": 0, "unit": "%"}, {"measurement": "Activity", "setting": "[2]", "value": 0, "unit": "%"}, {"measurement": "Activity", "setting": "[3]", "value": 0, "unit": "%"}, {"measurement": "Activity", "setting": "[4]", "value": 34, "unit": "%"}, {"measurement": "EC50", "setting": "Rattus norvegicus", "value": 7.5, "unit": "mg/kg"}, {"measurement": "Activity", "setting": "[5]", "value": 0, "unit": "%"}, {"measurement": "Activity", "setting": "[6]", "value": 21, "unit": "%"}, {"measurement": "Activity", "setting": "[7]", "value": 21, "unit": "%"}, {"measurement": "Activity", "setting": "[8]", "value": 0, "unit": "%"}, {"measurement": "Activity", "setting": "[9]", "value": 0, "unit": "%"}, {"measurement": "Activity", "setting": "[10]", "value": 0, "unit": "%"}, {"measurement": "EC50", "setting": "[11]", "value": 0.044, "unit": "µM"}, {"measurement": "Activity", "setting": "[12]", "value": 16, "unit": "%"}]}
